Experiment [1] has as its system Felis catus. As to the kind of experiment: Evaluated in vivo for bradycardic activity in anesthetized cat as a measure of % decrease of heart rate after 1 mg/Kg intravenous administration of the compound. The format is functional.
For experiment [2], the system named is Rattus norvegicus. Put plainly: Bradycardic activity measured as a percentage decrease of heart rate after 5 mg/kg intravenous administration in anesthetized rats. The class given is functional. Summed up:
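Male Chbb:THOM rats (200–250 g) were anesthetized with pentobarbital sodium 50 mg/kg ip, with tracheal cannulation and artificial respiration. Heart rate was recorded continuously by an ECG-triggered beat-to-beat tachograph. Dose was 5 mg/kg iv via the jugular vein. Rate was read at 2, 5 and 20 min, and the reduction taken at 5 min.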

Experiment [3] deals with Felis catus. Put plainly: Evaluated in vivo for bradycardic activity in anesthetized cat as a measure of percent decrease of heart rate after 1 mg/kg intravenous administration. The format is functional.
The nature of experiment [4]: Ratio between the EC30 values of aortic contracture and atrial rate. The format is functional, Cardiac atrium. The method, boiled down:
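Guinea pig atria (300–500 g, either sex) in modified Tyrode's gassed with 98% O2/2% CO2, resting tension 1 g. Rate measured in spontaneously beating atria at 37 °C after at least 30 min equilibration. Rabbit aortic strips contracted with 40 mM KCl plus 1.8 mM CaCl2 to a plateau. EC30 is the concentration relaxing the contracture, or lowering the predrug rate, by 30%.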

Experiment [5] is filed under the species Cavia porcellus. Put plainly: Evaluated in vitro for the effect on spontaneous rate in isolated guinea pig atria. The format is functional. Summed up:
(§1)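 Spontaneously beating guinea pig atria (either sex, 300–500 g) were held in modified Tyrode's solution gassed with 98% O₂/2% CO₂, at 1 g resting tension and 37 °C. Equilibration lasted at least 30 min, until rate varied by no more than 5 beats/min. Recording was isometric. EC₃₀ is the concentration lowering predrug rate by 30%, given with 95% confidence limits.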

Experiment [6] is filed under the species Oryctolagus cuniculus. Put plainly: Evaluated in vitro for the effect on K+ induced aortic contraction in isolated aortic strips of rabbit. The format is functional. To be noted: Aorta.
For experiment [7], the species on record is Cavia porcellus. Put plainly: Evaluated in vitro for its effect on atrial contractility in electrically stimulated isolated guinea pig left atria. To be noted: Cardiac atrium.
The nature of experiment [8]: Ratio between the EC30 values of atrial contractility and atrial rate. The format is functional, Cardiac atrium. Summed up:
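Isolated guinea pig atria (300–500 g, either sex) in modified Tyrode's gassed with 98% O2/2% CO2, resting tension 1 g, isometric recording. Rate measured in spontaneously beating atria at 37 °C after ≥30 min equilibration. Contractility (g) measured in left atria paced at 2.5 Hz (3 ms pulses, 1.5× threshold), 30 °C, 20 min equilibration. EC30 is the concentration lowering the predrug value by 30%.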

Experiment [9] is filed under the species Cavia porcellus. Put plainly: Evaluated in vitro for the effect on spontaneous atrial rate in isolated guinea pig atria. The format is functional. To be noted: Cardiac atrium. The method, boiled down: as §1

≈ marks a conversion by molar mass, not a printed value.

With `COc1ccc(CCN(C)CCCN2CCCc3cc(OC)c(OC)cc3C2=O)cc1OC`, the Decrease in [1] is given as -8%. In the case of `CCCN(CCCN1CCc2cc(OC)c(OC)cc2CC1=O)CCc1ccc(OC)c(OC)c1.Cl`, in [2], the Decrease is given as -56%. On the same count and under the same terms, under `CCOC(=O)N(CCCN1CCc2cc(OC)c(OC)cc2CC1=O)CCc1ccc(OC)c(OC)c1` stands -8%. The same measure, in the same setting: the value for `COc1cc2c(cc1OC)CC(=O)N(CCCN(C)CCc1ccc([N+](=O)[O-])cc1)CC2.Cl` was -41%. For `COc1ccc(CCN(C)CCCN2CCc3c(C)c(C)c(C)c(C)c3CC2=O)cc1OC.Cl`, in experiment [2], the Decrease was -41%.

As to `COc1cc2c(cc1OC)CC(=O)N(CCCN(C)CCc1ccc(O)cc1)CC2.Cl`, in [2], the Decrease is -33%. On to `COc1ccc(CCN(C)CCCN2CCc3cc4c(cc3CC2=O)OCCO4)cc1OC.Cl`, for which the Decrease in experiment [2] is recorded as -49%. Consider `COc1cc2c(cc1OC)CC(=O)N(CCCN(C)CCc1c(Cl)cccc1Cl)CC2.Cl.Cl.Cl.Cl`, for which the Decrease in experiment [2] is listed as -13%. For `COc1ccc(CN(C)CCCN2CCc3cc(OC)c(OC)cc3CC2=O)cc1OC`, the Decrease in [2] is -26%. `COc1ccc(CCN(C)CCCN2CCc3cc4c(cc3CC2=O)OCO4)cc1OC.Cl`: in experiment [2], the Decrease was -42%. Turning to `COc1ccc(CCN(C)CCCN2CCc3cc(OC)c(OC)cc3CC2=O)cc1.Cl`, the Decrease in [2] is recorded as -42%. The same measure, in the same setting: under `COc1ccc(CCN(C)CC(C)CN2CCc3cc(OC)c(OC)cc3CC2=O)cc1OC.Cl` (stereo not drawn) stands -43%.

With `COc1cc2c(cc1OC)CC(=O)N(CCCN(C)CCc1ccc(N)cc1)CC2`, in experiment [2], the Decrease is -30%. Still for that read-out and setting: under `COc1ccc(OCCCCN(C)CCCN2CCc3cc(OC)c(OC)cc3CC2=O)cc1OC.Cl` stands -37%; under `COc1ccc(OCCCN(C)CCCN2CCc3cc(OC)c(OC)cc3CC2=O)cc1OC.Cl`, -63%; under `COc1cc2c(cc1OC)CC(=O)N(CCCN(C)CCc1ccc(Cl)c(Cl)c1)CC2.Cl.Cl`, -47%. Same read-out and setting: under `CCCCOc1ccc(CCN(C)CCCN2CCc3cc(OC)c(OC)cc3CC2=O)cc1` stands -55%. Still for that read-out and setting: under `COc1ccc(CCN(C)CCCN2CCc3ccccc3CC2=O)cc1OC.Cl` stands -35%; under `COc1cc2c(cc1OC)CC(=O)N(CCCN(C)CCc1ccccc1)CC2.Cl.Cl`, -52%. In the case of `COc1ccc(OCCN(C)CCCN2CCc3cc(OC)c(OC)cc3CC2=O)cc1OC.Cl`, the Decrease in experiment [2] is recorded as -59%. On the same count and under the same terms, the value for `COc1cc2c(cc1OC)CC(=O)N(CCCN(C)CCc1ccc(Cl)cc1)CC2.Cl` was -55%. The same measure, in the same setting: under `COc1cc2c(cc1OC)CC(=O)N(CCCN(C)CCc1cc(OC)c(OC)c(OC)c1)CC2.Cl` stands -21%; under `COc1cc2c(cc1OC)CC(=O)N(CCCN(C)CCc1ccc(C(C)(C)C)cc1)CC2.Cl.Cl`, -58%. On the same count and under the same terms, under `COc1ccc(CCNCCCN2CCc3cc(OC)c(OC)cc3CC2=O)cc1OC.Cl` stands -66%.

As for `COc1ccc(CCN(C)CCCN2Cc3cc(OC)c(OC)cc3C2=O)cc1OC.Cl`, the Decrease in [3] is recorded as -16%. Moreover, the Ratio was found to be 35 in experiment [4] and 154 in experiment [8]. For the same compound, the EC30 in experiment [5] came to 0.608 µg/mL; in [6], 21.3 µg/mL; in experiment [7], 93.6 µg/mL. As for `COc1ccc(SCCCN(C)CCCN2CCc3cc(OC)c(OC)cc3CC2=O)cc1OC.Cl`, the Decrease in experiment [2] is reported as -47%. Take `COc1ccc(SCCN(C)CCCN2CCc3cc(OC)c(OC)cc3CC2=O)cc1OC.Cl`: the Decrease in [2] is -44%. Same read-out and setting: the value for `COc1ccc(CCN(C)CC(O)CN2CCc3cc(OC)c(OC)cc3CC2=O)cc1OC` (stereo not drawn) was -28%; that for `COc1ccc(CCCCCN(C)CCCN2CCc3cc(OC)c(OC)cc3CC2=O)cc1OC.Cl` was -36%.

Turning to `COc1ccc(CCN(C)CCC[C@@](C#N)(c2ccc(OC)c(OC)c2)C(C)C)cc1OC` [(S)-VERAPAMIL], the Ratio in experiment [4] is listed as 0.409; in experiment [8], 0.88. The EC30 in experiment [9] worked out at 0.0694 µg/mL (≈ 0.153 µM); in experiment [6], 0.0284 µg/mL (≈ 0.0625 µM); in experiment [7] it was 0.0611 µg/mL (≈ 0.134 µM). Consider `COc1ccc2c(c1)CC(=O)N(CCCN(C)CCc1ccc(OC)c(OC)c1)CC2.Cl.Cl`, for which the Decrease in experiment [2] was -44%.

`COc1ccc(CC[N+](C)(C)CCCN2CCc3cc(OC)c(OC)cc3CC2=O)cc1OC.[I-]`: the Decrease in experiment [2] was -9%. As to `COc1ccc(CCSCCCN2CCc3cc(OC)c(OC)cc3CC2=O)cc1OC`, in experiment [2], the Decrease stood at 1%. The same measure, in the same setting: the value for `COc1ccc(CC[S+]([O-])CCCN2CCc3cc(OC)c(OC)cc3CC2=O)cc1OC` (stereo not drawn) was -4%; that for `COc1ccc(CCN(C)CCCN2CCc3c(OC)ccc(OC)c3CC2=O)cc1OC.Cl` was -21%; that for `COc1cc2c(cc1O)CC(=O)N(CCCN(C)CCc1ccc(OC)c(OC)c1)CC2` was -29%. Turning to `COc1ccc([C@@H]2Sc3ccccc3N(CCN(C)C)C(=O)[C@@H]2OC(C)=O)cc1` [DILTIAZEM], the Ratio came to 0.53 in experiment [4] and 19.5 in experiment [8]. Further, the EC30 in experiment [9] was 0.14 µg/mL (≈ 0.338 µM); in experiment [6] it was 0.0741 µg/mL (≈ 0.179 µM); in experiment [7], 2.73 µg/mL (≈ 6.59 µM). Take `COc1ccc(CCN(CCCN2CCc3cc(OC)c(OC)cc3CC2=O)C(C)=O)cc1OC`: in experiment [2], the Decrease is -3%. The same measure, in the same setting: the value for `COc1cc2c(cc1OC)CC(=O)N(CCCN(C)CCc1ccc(N(C)C)cc1)CC2.Cl.Cl` was -60%; that for `COc1ccc(NCCN(C)CCCN2CCc3cc(OC)c(OC)cc3CC2=O)cc1OC` was -39%. Take `COc1ccc(CCN(CCCN2CCc3cc(OC)c(OC)cc3CC2=O)CCc2ccc(OC)c(OC)c2)cc1OC`: the Decrease in [2] was -28%. `COc1ccc(CCN(C)CCN2CCc3cc(OC)c(OC)cc3CC2=O)cc1OC.Cl`: the Decrease in [2] was -13%. The same measure, in the same setting: under `COc1ccc(NCCCN(C)CCCN2CCc3cc(OC)c(OC)cc3CC2=O)cc1OC` stands -51%; under `COc1ccc(CCN(C)CCCN2CCc3cc(O)c(O)cc3CC2=O)cc1OC`, -30%; under `COc1ccc(CCS(=O)(=O)CCCN2CCc3cc(OC)c(OC)cc3CC2=O)cc1OC`, -1%. Turning to `COc1ccc(CCN(C)CCCN2CCc3cc(OC)c(OC)cc3C2=O)cc1OC.Cl`, the Decrease in [1] was -29%. `COc1ccc(CCCCN(C)CCCN2CCc3cc(OC)c(OC)cc3CC2=O)cc1OC.Cl`: the Decrease in [2] is -46%.

Regarding `COc1ccc(N(C)CCCN2CCc3cc(OC)c(OC)cc3CC2=O)cc1OC`, in [2], the Decrease is -17%.

For `COc1ccc(CCN(C)CCCN2CCc3cc(OC)c(OC)cc3CC2=O)cc1OC.Cl` [ZATEBRADINE HYDROCHLORIDE], the Ratio was determined as 500 in experiment [4] and 3600 in experiment [8]. For the same compound, the results for the EC30 in experiment [9], in [6] and in [7] were 0.03 µg/mL, 15 µg/mL and 108 µg/mL, respectively. Further, the Decrease in [1] and in [2] was -56% each time. As for `COc1ccc(CCN(C)CCCN2CCc3ccc(OC)c(OC)c3CC2=O)cc1OC.Cl`, the Decrease in experiment [2] is -34%. For `COc1cc(OC)c(CCN(C)CCCN2CCc3cc(OC)c(OC)cc3CC2=O)c(OC)c1.Cl`, the Decrease in [2] is -25%.

As to `COc1cc2c(cc1OC)CC(=O)N(CCCN(C)CCc1ccc(OCc3ccccc3)cc1)CC2`, the Decrease in [2] is on record as -27%. As to `COc1cc2c(cc1O)CCN(CCCN(C)CCc1ccc(OC)c(OC)c1)C(=O)C2.Cl`, in experiment [2], the Decrease is listed as -47%. For `COC(=O)C1=C(C)NC(C)=C(C(=O)OC)C1c1ccccc1[N+](=O)[O-]` [NIFEDIPINE], the Ratio in [4] turned out to be 0.036; in experiment [8] it was 0.135. Besides, the EC30 in [9] came out at 0.11 µg/mL (≈ 0.318 µM); in experiment [6], 0.00397 µg/mL (≈ 0.0115 µM); in experiment [7] it was 0.0149 µg/mL (≈ 0.043 µM).

Consider `COc1cc2c(cc1OC)CC(=O)N(CCCN(C)CCc1ccc(OS(C)(=O)=O)cc1)CC2.Cl`, for which, in experiment [2], the Decrease is recorded as -46%. On the same count and under the same terms, the value for `COc1ccc(CCN(C)CCCN2CCc3cc(C)c(C)cc3CC2=O)cc1OC.Cl.Cl` was -49%. On the same count and under the same terms, the value for `COc1ccc2c(c1)CCN(CCCN(C)CCc1ccc(OC)c(OC)c1)C(=O)C2.Cl` was -31%; that for `COc1ccc(CCN(C)CCCCN2CCc3cc(OC)c(OC)cc3CC2=O)cc1OC.Cl` was -33%; that for `C=CCN(CCCN1CCc2cc(OC)c(OC)cc2CC1=O)CCc1ccc(OC)c(OC)c1.Cl` was -65%.

As for `COc1ccc(CCCN(C)CCCN2CCc3cc(OC)c(OC)cc3CC2=O)cc1OC.Cl`, the Decrease in experiment [2] was -55%.

The values above are taken from ChEMBL document CHEMBL1124777, “Specific bradycardic agents. 1. Chemistry, pharmacology, and structure-activity relationships of substituted benzazepinones, a-new class of compounds exerting antiischemic properties” (1990).
